Experiments:
Format in all cases: functional
UACC-62 = test: Growth inhibition of human UACC62 cells at 10 uM after 48 hrs by coulter counter method; conditions: UACC-62, 48 h, read-out: GI
Outline: (§1)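 Single high-dose NCI 60-cell-line panel screen across nine tumor subpanels. Test solutions (0.2 mL) were added in duplicate to wells holding 1.8 mL of culture at 6 × 10⁴ cells/mL. Controls got PBS and DMSO at identical dilutions. Incubation was 48 h at 37 °C in humidified 5% CO₂. Cells were diluted 10-fold in saline, Coulter-counted and dilution-corrected. Results were expressed as percent growth inhibition versus control.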

U-251 = test: Growth inhibition of human U251 cells at 10 uM after 48 hrs by coulter counter method; conditions: U-251, 48 h, read-out: GI; outline: as §1
NCI-H23 = test: Growth inhibition of human NCI-H23 cells at 10 uM after 48 hrs by coulter counter method; conditions: NCI-H23, 48 h, read-out: GI; outline: as §1
SK-MEL-2 = test: Growth inhibition of human SK-MEL-2 cells at 10 uM after 48 hrs by coulter counter method; conditions: SK-MEL-2, 48 h, read-out: GI; outline: as §1
IGROV-1 = test: Growth inhibition of human IGROV1 cells at 10 uM after 48 hrs by coulter counter method; conditions: IGROV-1, 48 h, read-out: GI; outline: as §1
UO-31 = test: Growth inhibition of human UO31 cells at 10 uM after 48 hrs by coulter counter method; conditions: UO-31, 48 h, read-out: GI; outline: as §1
CAKI-1 = test: Growth inhibition of human Caki1 cells at 10 uM after 48 hrs by coulter counter method; conditions: CAKI-1, 48 h, read-out: GI; outline: as §1
HCT-116 = test: Growth inhibition of human HCT116 cells at 10 uM after 48 hrs by coulter counter method; conditions: HCT-116, 48 h, read-out: GI; outline: as §1
BT-549 = test: Growth inhibition of human BT549 cells at 10 uM after 48 hrs by coulter counter method; conditions: BT-549, 48 h, read-out: GI; outline: as §1
HT-29 = test: Growth inhibition of human HT-29 cells at 10 uM after 48 hrs by coulter counter method; conditions: HT-29, 48 h, read-out: GI; outline: as §1
MDA-MB-231 = test: Growth inhibition of human MDA-MB-231 cells at 10 uM after 48 hrs by coulter counter method; conditions: MDA-MB-231, 48 h, read-out: GI; outline: as §1
SF-268 = test: Growth inhibition of human SF268 cells at 10 uM after 48 hrs by coulter counter method; conditions: SF-268, 48 h, read-out: GI; outline: as §1
M14 = test: Growth inhibition of human M14 cells at 10 uM after 48 hrs by coulter counter method; conditions: M14, 48 h, read-out: GI; outline: as §1
SR = test: Growth inhibition of human SR cells at 10 uM after 48 hrs by coulter counter method; conditions: read-out: GI; outline: as §1
PC-3 = test: Growth inhibition of human PC3 cells at 10 uM after 48 hrs by coulter counter method; conditions: PC-3, 48 h, read-out: GI; outline: as §1
SK-OV-3 = test: Growth inhibition of human SKOV3 cells at 10 uM after 48 hrs by coulter counter method; conditions: SK-OV-3, 48 h, read-out: GI; outline: as §1
SF-539 = test: Growth inhibition of human SF539 cells at 10 uM after 48 hrs by coulter counter method; conditions: SF-539, 48 h, read-out: GI; outline: as §1
T47D = test: Growth inhibition of human T47D cells at 10 uM after 48 hrs by coulter counter method; conditions: read-out: GI; outline: as §1
SK-MEL-28 = test: Growth inhibition of human SK-MEL-28 cells at 10 uM after 48 hrs by coulter counter method; conditions: SK-MEL-28, 48 h, read-out: GI; outline: as §1
OVCAR-4 = test: Growth inhibition of human OVCAR4 cells at 10 uM after 48 hrs by coulter counter method; conditions: OVCAR-4, 48 h, read-out: GI; outline: as §1
A549 = test: Growth inhibition of human A549 cells at 10 uM after 48 hrs by coulter counter method; conditions: A549, 48 h, read-out: GI; outline: as §1
MDA-MB-468 = test: Growth inhibition of human MDA-MB-468 cells at 10 uM after 48 hrs by coulter counter method; conditions: MDA-MB-468, 48 h, read-out: GI; outline: as §1
SNB-75 = test: Growth inhibition of human SNB75 cells at 10 uM after 48 hrs by coulter counter method; conditions: SNB-75, 48 h, read-out: GI; outline: as §1
COLO 205 = test: Growth inhibition of human COLO205 cells at 10 uM after 48 hrs by coulter counter method; conditions: COLO 205, 48 h, read-out: GI; outline: as §1
OVCAR-8 = test: Growth inhibition of human OVCAR8 cells at 10 uM after 48 hrs by coulter counter method; conditions: OVCAR-8, 48 h, read-out: GI; outline: as §1
NCI-H226 = test: Growth inhibition of human NCI-H226 cells at 10 uM after 48 hrs by coulter counter method; conditions: NCI-H226, 48 h, read-out: GI; outline: as §1
HOP-92 = test: Growth inhibition of human HOP92 cells at 10 uM after 48 hrs by coulter counter method; conditions: HOP-92, 48 h, read-out: GI; outline: as §1
KM12 = test: Growth inhibition of human KM12 cells at 10 uM after 48 hrs by coulter counter method; conditions: KM12, 48 h, read-out: GI; outline: as §1
786-0 = test: Growth inhibition of human 786-0 cells at 10 uM after 48 hrs by coulter counter method; conditions: 786-0, 48 h, read-out: GI; outline: as §1
HL-60(TB) = test: Growth inhibition of human HL-60(TB) cells at 10 uM after 48 hrs by coulter counter method; conditions: HL-60, 48 h, read-out: GI
Outline: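 Part of the NCI 60-cell-line single-high-dose panel. Cells were seeded at 6 × 10⁴ cells/mL with test solution in duplicate wells, alongside PBS/DMSO controls at identical dilutions. Plates were held 48 h at 37 °C in a humidified 5% CO₂ incubator. Cells were then diluted 10-fold in saline and counted by Coulter counter, with counts corrected for dilution. Results are percent growth of treated cells, reported as GI %.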

K562 = test: Growth inhibition of human K562 cells at 10 uM after 48 hrs by coulter counter method; conditions: K562, 48 h, read-out: GI; outline: as §1
SN12C = test: Growth inhibition of human SN12C cells at 10 uM after 48 hrs by coulter counter method; conditions: read-out: GI; outline: as §1
MOLT-4 = test: Growth inhibition of human MOLT4 cells at 10 uM after 48 hrs by coulter counter method; conditions: MOLT-4, 48 h, read-out: GI; outline: as §1
MCF7 = test: Growth inhibition of human MCF7 cells at 10 uM after 48 hrs by coulter counter method; conditions: MCF7, 48 h, read-out: GI; outline: as §1
NCI-H522 = test: Growth inhibition of human NCI-H522 cells at 10 uM after 48 hrs by coulter counter method; conditions: NCI-H522, 48 h, read-out: GI; outline: as §1
[1] = Growth inhibition of human Hs 578T cells at 10 uM after 48 hrs by coulter counter method; conditions: read-out: GI; outline: as §1
CCRF-CEM = test: Growth inhibition of human CCRF-CEM cells at 10 uM after 48 hrs by coulter counter method; conditions: read-out: GI; outline: as §1

SMILES | inhibition of growth at 10 µM (UACC-62) | inhibition of growth at 10 µM (U-251) | inhibition of growth at 10 µM (NCI-H23) | inhibition of growth at 10 µM (SK-MEL-2) | inhibition of growth at 10 µM (IGROV-1) | inhibition of growth at 10 µM (UO-31) | inhibition of growth at 10 µM (CAKI-1) | inhibition of growth at 10 µM (HCT-116) | inhibition of growth at 10 µM (BT-549) | inhibition of growth at 10 µM (HT-29) | inhibition of growth at 10 µM (MDA-MB-231) | inhibition of growth at 10 µM (SF-268) | inhibition of growth at 10 µM (M14) | inhibition of growth at 10 µM (SR) | inhibition of growth at 10 µM (PC-3) | inhibition of growth at 10 µM (SK-OV-3) | inhibition of growth at 10 µM (SF-539) | inhibition of growth at 10 µM (T47D) | inhibition of growth at 10 µM (SK-MEL-28) | inhibition of growth at 10 µM (OVCAR-4) | further results
NS(=O)(=O)c1ccc(Nc2nc3ccccc3c(=O)n2-c2ccc(Cl)cc2)cc1 | 30% | 30% | 30% | 30% | 30% | 30% | 30% | 33.6% | 30% | 30% | 30% | 30% | 30% | 30.2% | 30% | 30% | 30% | 30% | 30% | 30% | inhibition of growth at 10 µM (A549): 30%; inhibition of growth at 10 µM (MDA-MB-468): 30%; inhibition of growth at 10 µM (SNB-75): 30%; inhibition of growth at 10 µM (COLO 205): 30%; inhibition of growth at 10 µM (OVCAR-8): 30%; inhibition of growth at 10 µM (NCI-H226): 30%; inhibition of growth at 10 µM (HOP-92): 30%; inhibition of growth at 10 µM (KM12): 30%; inhibition of growth at 10 µM (786-0): 30%; inhibition of growth at 10 µM (HL-60(TB)): 30%; inhibition of growth at 10 µM (K562): 34.3%; inhibition of growth at 10 µM (SN12C): 30%; inhibition of growth at 10 µM (MOLT-4): 38.1%; inhibition of growth at 10 µM (MCF7): 30%; inhibition of growth at 10 µM (NCI-H522): 30%; inhibition of growth at 10 µM [1]: 30%; inhibition of growth at 10 µM (CCRF-CEM): 30%
COc1ccc(-n2c(Nc3ccc(S(N)(=O)=O)cc3)nc3ccccc3c2=O)cc1 | 30% | 30% | 30% | 30% | 30% | 30% | 30% | 36.7% | 30% | 30% | 30% | 30% | 30% | 30% | 30% | 30% | 30% | 30% | 30% | 30% | inhibition of growth at 10 µM (A549): 30%; inhibition of growth at 10 µM (MDA-MB-468): 37.5%; inhibition of growth at 10 µM (SNB-75): 30%; inhibition of growth at 10 µM (COLO 205): 30%; inhibition of growth at 10 µM (OVCAR-8): 30%; inhibition of growth at 10 µM (NCI-H226): 30%; inhibition of growth at 10 µM (HOP-92): 30%; inhibition of growth at 10 µM (KM12): 30%; inhibition of growth at 10 µM (786-0): 30%; inhibition of growth at 10 µM (HL-60(TB)): 30%; inhibition of growth at 10 µM (K562): 47.1%; inhibition of growth at 10 µM (SN12C): 30%; inhibition of growth at 10 µM (MOLT-4): 30%; inhibition of growth at 10 µM (MCF7): 30%; inhibition of growth at 10 µM (NCI-H522): 30%; inhibition of growth at 10 µM [1]: 30%; inhibition of growth at 10 µM (CCRF-CEM): 30%
O=c1c2ccccc2nc(Nc2cc(O)nc(S)n2)n1-c1ccc(Cl)cc1 | 30% | 30% | 30% | 30% | 30% | 30% | 30% | 30% | 30% | 30% | 30% | 30% | 30% | 36.4% | 30% | 30% | 30% | 30% | 30% | 30% | inhibition of growth at 10 µM (A549): 30%; inhibition of growth at 10 µM (MDA-MB-468): 30%; inhibition of growth at 10 µM (SNB-75): 30%; inhibition of growth at 10 µM (COLO 205): 30%; inhibition of growth at 10 µM (OVCAR-8): 30%; inhibition of growth at 10 µM (NCI-H226): 30%; inhibition of growth at 10 µM (HOP-92): 30%; inhibition of growth at 10 µM (KM12): 30%; inhibition of growth at 10 µM (786-0): 30%; inhibition of growth at 10 µM (HL-60(TB)): 30%; inhibition of growth at 10 µM (K562): 36.5%; inhibition of growth at 10 µM (SN12C): 30%; inhibition of growth at 10 µM (MOLT-4): 30.8%; inhibition of growth at 10 µM (MCF7): 30%; inhibition of growth at 10 µM (NCI-H522): 30%; inhibition of growth at 10 µM [1]: 30%; inhibition of growth at 10 µM (CCRF-CEM): 30%
O=C1Nc2ccc(C(=O)Nc3ccccn3)cc2C(c2ccc(Cl)cc2)N1 (stereo not drawn) | 30% | 30% | 30.4% | 30% | 30% | 41.8% | 30% | 39.8% | 31.8% | 37.4% | 30% | 30% | 30% | 30% | 32.9% | 30% | 30% | 44.9% | 30% | 30% | inhibition of growth at 10 µM (A549): 30%; inhibition of growth at 10 µM (MDA-MB-468): 30%; inhibition of growth at 10 µM (SNB-75): 30%; inhibition of growth at 10 µM (COLO 205): 30%; inhibition of growth at 10 µM (OVCAR-8): 30%; inhibition of growth at 10 µM (NCI-H226): 30%; inhibition of growth at 10 µM (HOP-92): 30%; inhibition of growth at 10 µM (KM12): 30%; inhibition of growth at 10 µM (786-0): 30%; inhibition of growth at 10 µM (HL-60(TB)): 30%; inhibition of growth at 10 µM (K562): 30%; inhibition of growth at 10 µM (SN12C): 30%; inhibition of growth at 10 µM (MOLT-4): 33.9%; inhibition of growth at 10 µM (MCF7): 39.2%; inhibition of growth at 10 µM (NCI-H522): 30%; inhibition of growth at 10 µM [1]: 30%; inhibition of growth at 10 µM (CCRF-CEM): 30%

Reference: ChEMBL document CHEMBL1629431, “Synthesis and antitumor activity of some 2, 3-disubstituted quinazolin-4(3H)-ones and 4, 6- disubstituted- 1, 2, 3, 4-tetrahydroquinazolin-2H-ones” (2010)
